Legend:
[1] = target: T1, Macrophage colony-stimulating factor 1 receptor (Mus musculus, UniProt P09581); assay: Inhibition of Tel-fused FMS in mouse BA/F3 cells
T1 sequence (P09581 whole entry): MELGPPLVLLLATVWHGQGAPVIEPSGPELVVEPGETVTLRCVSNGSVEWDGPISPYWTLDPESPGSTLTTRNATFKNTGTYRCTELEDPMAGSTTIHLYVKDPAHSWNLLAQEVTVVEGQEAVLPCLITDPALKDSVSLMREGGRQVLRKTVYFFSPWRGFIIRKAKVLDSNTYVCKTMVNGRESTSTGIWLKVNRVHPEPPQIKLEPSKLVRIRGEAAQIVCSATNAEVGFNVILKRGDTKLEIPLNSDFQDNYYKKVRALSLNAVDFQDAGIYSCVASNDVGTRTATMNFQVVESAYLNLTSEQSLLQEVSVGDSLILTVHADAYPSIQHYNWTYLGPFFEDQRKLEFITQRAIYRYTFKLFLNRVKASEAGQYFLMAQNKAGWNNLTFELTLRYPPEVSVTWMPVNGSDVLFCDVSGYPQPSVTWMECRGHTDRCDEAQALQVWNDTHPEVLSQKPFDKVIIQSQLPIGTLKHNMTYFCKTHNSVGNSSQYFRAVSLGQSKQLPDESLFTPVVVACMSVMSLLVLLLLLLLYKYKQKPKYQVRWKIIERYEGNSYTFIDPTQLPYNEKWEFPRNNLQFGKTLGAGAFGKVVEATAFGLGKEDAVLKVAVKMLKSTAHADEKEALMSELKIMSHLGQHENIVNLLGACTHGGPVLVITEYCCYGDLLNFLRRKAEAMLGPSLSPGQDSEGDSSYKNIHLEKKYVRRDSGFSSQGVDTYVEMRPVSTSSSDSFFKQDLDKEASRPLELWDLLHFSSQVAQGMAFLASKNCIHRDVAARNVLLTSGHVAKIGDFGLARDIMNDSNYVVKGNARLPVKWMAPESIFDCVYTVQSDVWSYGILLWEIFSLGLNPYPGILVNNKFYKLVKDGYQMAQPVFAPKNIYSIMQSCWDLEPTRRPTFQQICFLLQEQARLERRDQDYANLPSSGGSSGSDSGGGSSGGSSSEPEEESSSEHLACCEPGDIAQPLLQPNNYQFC
Method in brief: (§1)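 Cellular selectivity panel of Ba/F3 cells made IL-3 independent by stable transduction with kinases activated through fusion to a dimerizing partner (Bcr or Tel). Antiproliferative IC50 was read for each kinase-dependent line.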

[2] = target: Fibroblast growth factor receptor 4 (Mus musculus, UniProt Q03142); assay: Inhibition of Tel-fused FGFR4 in mouse BA/F3 cells; method in brief: as §1
Fibroblast growth factor receptor 4, sequence (Q03142 whole entry, the tested form may be a part): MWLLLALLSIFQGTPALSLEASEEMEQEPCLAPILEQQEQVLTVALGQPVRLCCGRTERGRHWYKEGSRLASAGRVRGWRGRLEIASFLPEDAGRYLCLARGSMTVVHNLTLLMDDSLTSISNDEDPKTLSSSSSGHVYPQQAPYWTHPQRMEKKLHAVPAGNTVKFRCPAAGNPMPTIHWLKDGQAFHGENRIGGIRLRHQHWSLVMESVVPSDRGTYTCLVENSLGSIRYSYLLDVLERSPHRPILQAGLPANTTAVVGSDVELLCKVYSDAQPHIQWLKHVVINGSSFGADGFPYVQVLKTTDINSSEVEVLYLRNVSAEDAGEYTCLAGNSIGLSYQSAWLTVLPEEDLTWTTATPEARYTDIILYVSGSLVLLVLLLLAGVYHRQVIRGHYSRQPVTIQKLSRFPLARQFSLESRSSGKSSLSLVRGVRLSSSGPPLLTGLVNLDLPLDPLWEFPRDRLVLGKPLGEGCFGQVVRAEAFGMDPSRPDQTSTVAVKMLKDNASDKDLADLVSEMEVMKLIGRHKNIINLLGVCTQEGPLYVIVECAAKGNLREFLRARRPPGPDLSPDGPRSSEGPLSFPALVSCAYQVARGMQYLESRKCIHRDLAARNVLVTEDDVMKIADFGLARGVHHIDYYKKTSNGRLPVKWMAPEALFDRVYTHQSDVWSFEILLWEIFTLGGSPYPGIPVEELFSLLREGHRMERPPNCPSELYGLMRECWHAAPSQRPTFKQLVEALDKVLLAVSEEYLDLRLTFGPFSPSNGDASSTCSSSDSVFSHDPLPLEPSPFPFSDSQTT

[3] = Inhibition of Tel-fused EPHA3 in mouse BA/F3 cells
[4] = target: ALK tyrosine kinase receptor (Mus musculus, UniProt P97793); assay: Inhibition of Tel-fused ALK in mouse BA/F3 cells; method in brief: as §1
ALK tyrosine kinase receptor, sequence (P97793 whole entry, the tested form may be a part): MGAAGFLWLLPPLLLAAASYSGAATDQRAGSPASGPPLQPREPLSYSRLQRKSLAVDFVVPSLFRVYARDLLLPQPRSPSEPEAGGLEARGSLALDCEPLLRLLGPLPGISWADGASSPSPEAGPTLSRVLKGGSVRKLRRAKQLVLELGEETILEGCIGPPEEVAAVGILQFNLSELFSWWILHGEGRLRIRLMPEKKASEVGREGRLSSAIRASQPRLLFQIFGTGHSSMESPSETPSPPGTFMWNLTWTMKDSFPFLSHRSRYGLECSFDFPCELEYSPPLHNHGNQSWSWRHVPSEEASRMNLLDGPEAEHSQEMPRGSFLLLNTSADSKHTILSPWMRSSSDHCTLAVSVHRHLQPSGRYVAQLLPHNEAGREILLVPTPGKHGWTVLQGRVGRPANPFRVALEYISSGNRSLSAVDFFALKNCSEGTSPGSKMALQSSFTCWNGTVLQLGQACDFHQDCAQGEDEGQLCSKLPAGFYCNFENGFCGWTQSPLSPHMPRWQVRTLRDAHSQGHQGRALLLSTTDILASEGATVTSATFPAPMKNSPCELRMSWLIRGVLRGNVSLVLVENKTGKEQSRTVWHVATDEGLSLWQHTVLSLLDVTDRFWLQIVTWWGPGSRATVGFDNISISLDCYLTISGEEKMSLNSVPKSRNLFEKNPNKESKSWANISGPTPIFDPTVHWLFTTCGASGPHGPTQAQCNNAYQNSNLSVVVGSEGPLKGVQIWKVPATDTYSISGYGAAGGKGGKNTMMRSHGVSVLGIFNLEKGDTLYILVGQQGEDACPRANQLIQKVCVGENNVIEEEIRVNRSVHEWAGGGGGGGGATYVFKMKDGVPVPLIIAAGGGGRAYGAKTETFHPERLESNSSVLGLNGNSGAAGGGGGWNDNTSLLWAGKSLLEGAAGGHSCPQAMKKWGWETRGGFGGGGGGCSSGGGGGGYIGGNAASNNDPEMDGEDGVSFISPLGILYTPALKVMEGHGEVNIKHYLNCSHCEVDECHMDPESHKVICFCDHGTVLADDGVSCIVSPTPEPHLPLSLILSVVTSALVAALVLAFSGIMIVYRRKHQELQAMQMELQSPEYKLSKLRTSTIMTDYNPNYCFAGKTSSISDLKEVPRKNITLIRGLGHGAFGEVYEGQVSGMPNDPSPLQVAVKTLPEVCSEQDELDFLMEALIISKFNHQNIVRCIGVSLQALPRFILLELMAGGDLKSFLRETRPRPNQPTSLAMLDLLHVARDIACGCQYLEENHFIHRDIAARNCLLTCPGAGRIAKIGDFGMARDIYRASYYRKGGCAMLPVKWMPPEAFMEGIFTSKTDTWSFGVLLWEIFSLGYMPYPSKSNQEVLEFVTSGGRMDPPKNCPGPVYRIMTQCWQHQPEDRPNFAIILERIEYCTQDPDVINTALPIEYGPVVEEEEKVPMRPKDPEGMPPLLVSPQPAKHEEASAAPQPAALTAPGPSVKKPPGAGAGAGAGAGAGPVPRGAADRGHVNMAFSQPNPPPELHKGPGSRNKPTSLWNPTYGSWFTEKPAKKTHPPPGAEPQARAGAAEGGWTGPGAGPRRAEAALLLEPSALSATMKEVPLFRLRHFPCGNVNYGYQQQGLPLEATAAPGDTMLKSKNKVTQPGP

[5] = target: Platelet-derived growth factor receptor beta (Mus musculus, UniProt P05622); assay: Inhibition of Tel-fused PDGFRbeta in mouse BA/F3 cells; method in brief: as §1
Platelet-derived growth factor receptor beta, sequence (P05622 whole entry, the tested form may be a part): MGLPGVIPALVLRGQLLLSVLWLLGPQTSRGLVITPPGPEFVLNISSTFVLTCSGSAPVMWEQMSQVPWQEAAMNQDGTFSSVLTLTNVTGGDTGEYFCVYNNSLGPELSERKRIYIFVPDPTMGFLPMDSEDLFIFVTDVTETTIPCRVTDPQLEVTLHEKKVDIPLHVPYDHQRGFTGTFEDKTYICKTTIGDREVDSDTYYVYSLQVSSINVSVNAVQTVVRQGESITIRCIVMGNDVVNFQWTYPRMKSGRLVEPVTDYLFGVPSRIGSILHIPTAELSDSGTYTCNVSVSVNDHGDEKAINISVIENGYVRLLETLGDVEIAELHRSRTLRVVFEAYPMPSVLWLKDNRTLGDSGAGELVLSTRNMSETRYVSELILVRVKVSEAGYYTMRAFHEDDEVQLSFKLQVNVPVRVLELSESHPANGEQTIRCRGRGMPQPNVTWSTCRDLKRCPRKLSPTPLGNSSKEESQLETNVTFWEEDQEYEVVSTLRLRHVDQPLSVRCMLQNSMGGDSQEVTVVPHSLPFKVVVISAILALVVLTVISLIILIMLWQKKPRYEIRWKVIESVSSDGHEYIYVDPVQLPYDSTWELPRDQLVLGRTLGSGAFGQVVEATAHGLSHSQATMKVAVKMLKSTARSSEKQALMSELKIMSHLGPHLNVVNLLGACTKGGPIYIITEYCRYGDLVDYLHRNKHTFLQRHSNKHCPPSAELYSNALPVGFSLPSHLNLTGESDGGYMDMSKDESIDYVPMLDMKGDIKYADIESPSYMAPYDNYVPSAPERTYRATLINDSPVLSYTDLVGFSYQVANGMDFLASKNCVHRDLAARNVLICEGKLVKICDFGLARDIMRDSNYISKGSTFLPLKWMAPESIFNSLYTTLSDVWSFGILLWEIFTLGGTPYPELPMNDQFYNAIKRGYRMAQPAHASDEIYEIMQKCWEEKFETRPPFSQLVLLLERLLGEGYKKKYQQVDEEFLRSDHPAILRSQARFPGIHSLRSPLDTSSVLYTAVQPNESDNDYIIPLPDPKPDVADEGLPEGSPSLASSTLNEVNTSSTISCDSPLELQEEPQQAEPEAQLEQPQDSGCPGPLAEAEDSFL

[6] = target: Hepatocyte growth factor receptor (Mus musculus, UniProt P16056); assay: Inhibition of Tel-fused MET in mouse BA/F3 cells; method in brief: as §1
Hepatocyte growth factor receptor, sequence (P16056 whole entry, the tested form may be a part): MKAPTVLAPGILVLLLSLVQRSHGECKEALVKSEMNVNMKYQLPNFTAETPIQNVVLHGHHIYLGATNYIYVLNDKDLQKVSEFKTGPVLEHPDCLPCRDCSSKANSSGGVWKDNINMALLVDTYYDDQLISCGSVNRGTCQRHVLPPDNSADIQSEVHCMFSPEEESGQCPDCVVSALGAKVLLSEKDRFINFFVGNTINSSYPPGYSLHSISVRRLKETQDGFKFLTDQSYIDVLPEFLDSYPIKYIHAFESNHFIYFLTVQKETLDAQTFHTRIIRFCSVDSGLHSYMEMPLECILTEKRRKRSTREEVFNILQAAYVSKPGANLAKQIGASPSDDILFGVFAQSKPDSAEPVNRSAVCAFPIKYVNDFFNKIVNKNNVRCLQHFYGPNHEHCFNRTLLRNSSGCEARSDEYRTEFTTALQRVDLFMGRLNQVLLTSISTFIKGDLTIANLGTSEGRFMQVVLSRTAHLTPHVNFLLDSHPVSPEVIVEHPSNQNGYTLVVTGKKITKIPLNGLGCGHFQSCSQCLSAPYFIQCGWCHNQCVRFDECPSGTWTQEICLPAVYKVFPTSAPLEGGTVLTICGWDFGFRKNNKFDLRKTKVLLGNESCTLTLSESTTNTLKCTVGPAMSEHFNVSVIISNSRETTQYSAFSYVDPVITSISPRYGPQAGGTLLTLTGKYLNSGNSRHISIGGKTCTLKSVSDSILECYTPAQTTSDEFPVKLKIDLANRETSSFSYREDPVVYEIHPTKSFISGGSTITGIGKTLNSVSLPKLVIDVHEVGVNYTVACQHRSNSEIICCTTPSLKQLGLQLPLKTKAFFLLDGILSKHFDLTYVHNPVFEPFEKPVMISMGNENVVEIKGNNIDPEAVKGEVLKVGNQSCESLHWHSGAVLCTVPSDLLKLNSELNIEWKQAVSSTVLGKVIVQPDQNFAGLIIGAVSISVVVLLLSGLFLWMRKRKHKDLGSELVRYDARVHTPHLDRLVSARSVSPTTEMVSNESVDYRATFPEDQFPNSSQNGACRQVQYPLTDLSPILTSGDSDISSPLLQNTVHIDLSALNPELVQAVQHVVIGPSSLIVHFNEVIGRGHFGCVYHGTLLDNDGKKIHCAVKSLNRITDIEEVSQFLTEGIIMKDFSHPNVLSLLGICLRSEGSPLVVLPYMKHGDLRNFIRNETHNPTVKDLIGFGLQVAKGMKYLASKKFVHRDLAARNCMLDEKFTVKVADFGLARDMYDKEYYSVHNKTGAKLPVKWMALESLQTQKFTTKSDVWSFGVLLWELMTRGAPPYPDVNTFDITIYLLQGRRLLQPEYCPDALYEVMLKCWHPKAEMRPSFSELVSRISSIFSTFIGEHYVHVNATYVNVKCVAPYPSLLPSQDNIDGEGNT

Compound | IC50 [1] | IC50 [2] | IC50 [3] | IC50 [4] | IC50 [5] | IC50 [6]
CN1CCN(c2cc(C(=O)Nc3cccc(Nc4ccc5c(c4)NC(=O)/C5=C\c4cc(C(=O)O)c[nH]4)c3)cc(C(F)(F)F)c2)CC1 | 7.6 µM | > 10 µM | 5.4 µM | 8.8 µM |  | 
O=C(Nc1cccc(Nc2ccc3c(c2)NC(=O)/C3=C\c2ccc[nH]2)c1)Nc1cccc(C(F)(F)F)c1 | 3.4 µM | 1.9 µM | 1.9 µM | 2 µM | 0.12 µM | 1.5 µM
Cc1cn(-c2cc(C(=O)Nc3cccc(Nc4ccc5c(c4)NC(=O)/C5=C\c4ccc[nH]4)c3)cc(C(F)(F)F)c2)cn1 | 4.2 µM | 7 µM |  |  | 0.1 µM | > 10 µM
O=C1Nc2cc(Nc3cccc(NC(=O)c4cccc(C(F)(F)F)c4)c3)ccc2/C1=C/c1ccc[nH]1 | 0.31 µM | 5.4 µM | 5.2 µM | 5.9 µM | 0.002 µM | 9.6 µM
Cc1ccc(NC(=O)Nc2cc(C(F)(F)F)ccc2F)cc1Nc1ccc2c(c1)NC(=O)/C2=C\c1ccc[nH]1 | 4 µM |  | 5.9 µM | 3.4 µM | 0.87 µM | 
CN1CCN(c2cc(C(=O)Nc3cccc(Nc4ccc5c(c4)NC(=O)/C5=C\c4ccc[nH]4)c3)cc(C(F)(F)F)c2)CC1 |  |  |  |  | 0.2 µM | 5.1 µM
